# Experimental data pooled from the literature.
# Lines come from different studies, so protocols differ.
# Target: ALK tyrosine kinase receptor (ALK, Homo sapiens, UniProt Q9UM73)
Structure (SMILES),observed,action,technique,notes,IC50
CC(C)(C)n1nc(-c2cnc3cc(OC4CC4)ccc3c2)c(C(N)=O)c1N,cell-free assay,,,,> 10 µM
O=[N+]([O-])c1cccc(-c2cnc3[nH]c4ccccc4c3c2)c1,enzyme activity,inhibitor,ELISA,,> 10 µM
Cc1cc(Nc2cc(CN3CCOCC3)c3nc(C)c(Cc4ccc(Cl)cc4F)n3n2)n[nH]1,enzyme activity,inhibitor,TR-FRET,,0.138 µM
c1ccc(CCc2ccc3[nH]c4ncc(-c5ccc6c(c5)OCO6)cc4c3c2)cc1,enzyme activity,inhibitor,ELISA,,> 10 µM
C=CC(=O)Nc1cc(Nc2nccc(Nc3cc(Cl)c(F)cc3C(C)(C)O)n2)c(OC)cc1N1CC[C@@H](N(C)C)C1,enzyme activity,inhibitor,,with preincubation,1.17 µM
Cc1cc(-c2ccnc(C#N)c2)n[nH]1,enzyme activity,inhibitor,TR-FRET,,130 µM
COc1ccc2c(Oc3ccc4c(C(=O)Nc5ccccc5N)cccc4c3)ccnc2c1,enzyme activity,inhibitor,,,> 0.5 µM
COc1cccc(Nc2cnc3[nH]c4ccc(CCc5ccccc5)cc4c3c2)c1,enzyme activity,inhibitor,ELISA,,> 10 µM
Cc1cc(-c2cccc(Cl)c2)n[nH]1,enzyme activity,inhibitor,TR-FRET,,66 µM
CCn1ncc2c1-c1cnc(N)c(c1)O[C@H](C)c1cc(F)ccc1-c1nn(C)nc1C2,enzyme activity,inhibitor,radiometric,,0.0011 µM
Cc1cc(-c2cc(C#N)ccc2O[C@@H]2C[C@@H]2c2ccc(F)cc2F)n[nH]1,enzyme activity,inhibitor,TR-FRET,,1.3 µM
Clc1cnc2[nH]c3ccc(-c4ccc(N5CCOCC5)cn4)cc3c2c1,enzyme activity,inhibitor,ELISA,,> 10 µM
CC(C)(C)n1nc(-c2ccc3nc(OC4CC4)ccc3c2)c(C(N)=O)c1N,cell-free assay,,,,> 10 µM
Cc1cc(-c2cccc(C#N)c2)n[nH]1,enzyme activity,inhibitor,TR-FRET,,51 µM
